The source made the active and inactive calls. No cut-off for these calls is given here.
Tests used:
[1] = Drug uptake in humanized mouse liver at 50 mg/kg, sc after 24 hrs by LC-MS/MS analysis; format: ADME, organism-based; conditions: read-out: Drug uptake
Method in brief: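 Uninfected humanized mice given 50 or 200 mg/kg subcutaneously once daily as a methocel suspension for 8 days; liver concentration measured 24 h after dosing.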

[2] = Plasma concentration in humanized mouse at 50 mg/kg, sc after 24 hrs by LC-MS/MS analysis; format: ADME, organism-based
[3] = Drug metabolism in human liver microsomes at 1 uM after 15 mins by LC-MS/MS analysis; format: ADME, microsome; conditions: read-out: Drug metabolism
Method in brief: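 Compound incubated 15 min with human or mouse liver microsomes; stability expressed as percent turnover (metabolised) at 15 min.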

[4] = Cmax in C57BL/6 mouse at 10 mg/kg, po by LC-MS/MS analysis; format: ADME, organism-based; parameters: dose 10 mg/kg, route oral; conditions: in vivo
[5] = Cmax in C57BL/6 mouse at 50 mg/kg, po by LC-MS/MS analysis; format: ADME, organism-based; parameters: dose 50 mg/kg, route oral; conditions: in vivo
[6] = Tmax in C57BL/6 mouse at 10 mg/kg, po by LC-MS/MS analysis; format: ADME, organism-based; conditions: in vivo
Method in brief: (§1)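 Single-dose PK in C57BL/6 mice given compound intravenously and orally, with oral doses of 10 and 50 mg/kg. Plasma clearance, volume of distribution and oral bioavailability were derived from the plasma profiles.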

[7] = Tmax in C57BL/6 mouse at 50 mg/kg, sc by LC-MS/MS analysis; format: ADME, organism-based; conditions: in vivo
Method in brief: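 C57BL/6 mice dosed subcutaneously at 50 mg/kg to bypass first-pass metabolism; plasma and liver levels sampled 24 h after dosing.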

[8] = AUC (0 to last) in C57BL/6 mouse at 50 mg/kg, sc by LC-MS/MS analysis; format: ADME, organism-based; parameters: dose 50 mg/kg, time 0 - last, route subcutaneous; conditions: in vivo
[9] = Oral bioavailability in C57BL/6 mouse at 50 mg/kg by LC-MS/MS analysis; format: ADME, organism-based; conditions: in vivo; method in brief: as §1
[10] = biological target: T1, 5-hydroxytryptamine receptor 2B (Homo sapiens, UniProt P41595); assay: Antagonist activity at 5-HT2B (unknown origin) at 10 uM; format: functional
Method in brief: (§2)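 Receptor/ion channel/transporter panel of 80 targets screened at 10 µM, giving percent effect at 5-HT2B; follow-up 5-HT2B functional testing in agonist and antagonist modes, with antagonist IC50 determined.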

[11] = biological target: T1, 5-hydroxytryptamine receptor 2B; assay: Antagonist activity at 5-HT2B (unknown origin); format: functional; method in brief: as §2
[12] = biological target: Voltage-gated inwardly rectifying potassium channel KCNH2 (Homo sapiens, UniProt Q12809); assay: Inhibition of human ERG
[13] = biological target: T2, Cytochrome P450 2C8 (Homo sapiens, UniProt P10632); assay: Inhibition of CYP2C8 (unknown origin); format: ADME
T2 sequence (P10632 whole entry): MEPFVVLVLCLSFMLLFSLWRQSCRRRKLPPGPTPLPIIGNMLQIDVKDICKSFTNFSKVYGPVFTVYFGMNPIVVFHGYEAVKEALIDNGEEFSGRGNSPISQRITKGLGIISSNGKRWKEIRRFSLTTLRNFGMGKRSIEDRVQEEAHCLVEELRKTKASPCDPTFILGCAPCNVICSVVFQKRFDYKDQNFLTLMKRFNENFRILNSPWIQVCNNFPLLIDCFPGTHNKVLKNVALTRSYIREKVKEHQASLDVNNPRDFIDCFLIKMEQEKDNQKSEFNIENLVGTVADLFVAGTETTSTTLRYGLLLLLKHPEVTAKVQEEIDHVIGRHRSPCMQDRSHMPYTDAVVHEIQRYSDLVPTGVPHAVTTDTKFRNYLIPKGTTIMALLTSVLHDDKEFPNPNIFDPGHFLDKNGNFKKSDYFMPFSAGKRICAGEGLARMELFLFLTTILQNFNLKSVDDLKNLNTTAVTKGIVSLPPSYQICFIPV

[14] = biological target: Cytochrome P450 2C19 (Homo sapiens, UniProt P33261); assay: Inhibition of CYP2C19 (unknown origin); format: ADME
[15] = Unbound fraction in human plasma; format: ADME, cell-free
[16] = Drug uptake in C57BL/6 mouse plasma at 50 mg/kg, sc after 24 hrs by LC-MS/MS analysis; format: ADME, organism-based
Method in brief: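 C57BL/6 mice dosed subcutaneously once at 50 mg/kg, given to bypass first-pass metabolism; compound measured in plasma (ng/mL) and liver (ng/g) 24 h after dosing.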

[17] = Cmax in humanized mouse at 50 mg/kg, sc measured on day 1 post dose by LC-MS/MS analysis; format: ADME, organism-based; parameters: dose 50 mg/kg, route subcutaneous; conditions: in vivo
[18] = Tmax in humanized mouse at 50 mg/kg, sc for 8 days measured on day 8 post last dose by LC-MS/MS analysis; format: ADME, organism-based; conditions: in vivo
[19] = Tmax in humanized mouse at 200 mg/kg, sc measured on day 1 post dose by LC-MS/MS analysis; format: ADME, organism-based; conditions: in vivo
[20] = AUC (0 to 8 hrs) in humanized mouse at 50 mg/kg, sc measured on day 1 post dose by LC-MS/MS analysis; format: ADME, organism-based; parameters: dose 50 mg/kg, time < 8 hr, route subcutaneous; conditions: in vivo
[21] = AUC (0 to 24 hrs) in humanized mouse at 200 mg/kg, sc for 8 days measured on day 8 post last dose by LC-MS/MS analysis; format: ADME, organism-based; parameters: time < 24 hr, dose 200 mg/kg, route subcutaneous; conditions: in vivo
[22] = AUC (0 to infinity) in humanized mouse at 50 mg/kg, sc measured on day 1 post dose by LC-MS/MS analysis; format: ADME, organism-based; parameters: dose 50 mg/kg, time infinity, route subcutaneous; conditions: in vivo
[23] = AUC (0 to infinity) in humanized mouse at 50 mg/kg, sc for 8 days measured on day 8 post last dose by LC-MS/MS analysis; format: ADME, organism-based; parameters: dose 50 mg/kg, time infinity, route subcutaneous; conditions: in vivo
[24] = Half life in humanized mouse at 50 mg/kg, sc measured on day 1 post dose by LC-MS/MS analysis; format: ADME, organism-based; conditions: in vivo
[25] = Half life in humanized mouse at 50 mg/kg, sc for 8 days measured on day 8 post last dose by LC-MS/MS analysis; format: ADME, organism-based; conditions: in vivo
[26] = Half life in humanized mouse at 200 mg/kg, sc for 8 days measured on day 8 post last dose by LC-MS/MS analysis; format: ADME, organism-based; conditions: in vivo
[27] = tested on: HBV genotype D; assay: Antiviral activity against HBV genotype D infected in chimeric mouse with humanized liver assessed as log reduction in viral DNA level in serum at 200 mg/kg, sc qd for 28 days by RT-PCR method; format: functional, hepatitis B virus genotype D
Method in brief: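 HBV genotype D-infected chimeric mice with humanized liver (human hepatocyte replacement index ≥70%, judged by serum human albumin). Dosing was once daily for 28 days: test article 200 mg/kg s.c., entecavir 0.03 mg/kg oral as positive control, and oral saline as negative control. The read-out was serum HBV DNA (copies/mL), given as mean log change from baseline at day 29.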

[28] = tested on: HBV genotype D; assay: Antiviral activity against HBV genotype D infected in chimeric mouse with humanized liver assessed as reduction in HBsAg level at 200 mg/kg, sc qd for 28 days; format: functional, organism-based; conditions: hepatitis B virus genotype D
Method in brief: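 HBV genotype D-infected humanized-liver chimeric mice (≥70% human hepatocyte replacement) were dosed once daily for 28 days at 200 mg/kg s.c., with oral saline and oral entecavir 0.03 mg/kg as controls. Serum HBeAg and HBsAg were followed over the study.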

[29] = biological target: Core antigen (Hepatitis B virus) (UniProt Q03732); assay: Induction of HBV Maleimidyl BoDIPY-FL-labeled capsid Cp*150 mutant aggregation incubated for 30 mins measured every 10 secs for 30 mins by fluorescence quenching assay
[30] = biological target: T1, 5-hydroxytryptamine receptor 2B; assay: Agonist activity at 5-HT2B (unknown origin); format: functional
[31] = Drug metabolism in human primary hepatocytes assessed as cleavage of N-phenylamide; format: ADME, cell-based, Hepatocyte
Method in brief: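 Compound incubated with primary hepatocytes and checked for cleavage of the N-phenylamide bond.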

T1 sequence (P41595 whole entry): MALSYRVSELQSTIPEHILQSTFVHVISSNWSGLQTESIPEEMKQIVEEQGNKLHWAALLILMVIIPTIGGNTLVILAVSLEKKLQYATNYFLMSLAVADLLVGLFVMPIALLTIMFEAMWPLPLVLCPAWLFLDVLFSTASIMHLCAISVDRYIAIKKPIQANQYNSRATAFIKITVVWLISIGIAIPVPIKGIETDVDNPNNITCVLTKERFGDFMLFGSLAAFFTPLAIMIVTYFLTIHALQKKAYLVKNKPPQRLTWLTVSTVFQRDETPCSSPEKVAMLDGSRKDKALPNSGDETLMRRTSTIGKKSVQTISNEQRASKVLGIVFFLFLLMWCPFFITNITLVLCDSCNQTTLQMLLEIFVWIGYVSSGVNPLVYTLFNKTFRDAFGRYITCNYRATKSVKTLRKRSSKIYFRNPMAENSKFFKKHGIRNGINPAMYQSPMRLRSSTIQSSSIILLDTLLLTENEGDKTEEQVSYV
Core antigen (Hepatitis B virus), sequence (Q03732 as listed by the source): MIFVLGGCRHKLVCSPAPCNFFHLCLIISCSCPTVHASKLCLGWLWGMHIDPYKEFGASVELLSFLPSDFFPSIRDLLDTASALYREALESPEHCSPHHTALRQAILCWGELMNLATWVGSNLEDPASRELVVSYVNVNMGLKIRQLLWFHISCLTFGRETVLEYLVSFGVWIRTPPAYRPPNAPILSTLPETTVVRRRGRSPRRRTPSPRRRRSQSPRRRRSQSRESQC
Voltage-gated inwardly rectifying potassium channel KCNH2, sequence (Q12809 whole entry): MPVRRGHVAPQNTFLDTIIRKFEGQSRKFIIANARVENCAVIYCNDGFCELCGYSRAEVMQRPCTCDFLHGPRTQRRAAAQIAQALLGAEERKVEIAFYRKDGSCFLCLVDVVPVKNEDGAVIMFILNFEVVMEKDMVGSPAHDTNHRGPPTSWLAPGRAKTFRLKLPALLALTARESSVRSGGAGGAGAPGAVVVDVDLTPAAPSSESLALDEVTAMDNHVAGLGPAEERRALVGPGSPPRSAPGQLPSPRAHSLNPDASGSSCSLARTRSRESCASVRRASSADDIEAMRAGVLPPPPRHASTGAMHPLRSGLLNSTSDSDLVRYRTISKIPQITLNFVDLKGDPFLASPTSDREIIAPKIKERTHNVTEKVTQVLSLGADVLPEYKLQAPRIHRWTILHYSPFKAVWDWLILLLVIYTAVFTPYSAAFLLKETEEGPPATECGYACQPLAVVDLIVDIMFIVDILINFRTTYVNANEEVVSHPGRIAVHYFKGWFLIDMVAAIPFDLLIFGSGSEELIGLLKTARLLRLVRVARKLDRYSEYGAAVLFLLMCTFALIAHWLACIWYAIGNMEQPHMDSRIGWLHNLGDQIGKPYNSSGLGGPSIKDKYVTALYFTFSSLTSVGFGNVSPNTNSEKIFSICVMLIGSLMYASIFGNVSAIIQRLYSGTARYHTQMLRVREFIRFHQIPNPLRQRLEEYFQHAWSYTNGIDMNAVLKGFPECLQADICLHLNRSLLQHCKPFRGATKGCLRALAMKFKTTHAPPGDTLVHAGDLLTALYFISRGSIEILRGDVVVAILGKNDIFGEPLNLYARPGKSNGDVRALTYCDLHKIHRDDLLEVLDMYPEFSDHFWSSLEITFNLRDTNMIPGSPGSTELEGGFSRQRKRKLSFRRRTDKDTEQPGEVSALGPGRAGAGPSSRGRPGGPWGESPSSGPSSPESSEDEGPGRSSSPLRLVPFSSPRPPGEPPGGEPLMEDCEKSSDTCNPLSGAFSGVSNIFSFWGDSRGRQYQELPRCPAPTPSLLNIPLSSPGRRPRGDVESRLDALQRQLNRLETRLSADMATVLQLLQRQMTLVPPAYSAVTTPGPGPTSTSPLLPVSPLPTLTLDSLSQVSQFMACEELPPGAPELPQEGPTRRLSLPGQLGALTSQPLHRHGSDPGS
Cytochrome P450 2C19, sequence (P33261 whole entry): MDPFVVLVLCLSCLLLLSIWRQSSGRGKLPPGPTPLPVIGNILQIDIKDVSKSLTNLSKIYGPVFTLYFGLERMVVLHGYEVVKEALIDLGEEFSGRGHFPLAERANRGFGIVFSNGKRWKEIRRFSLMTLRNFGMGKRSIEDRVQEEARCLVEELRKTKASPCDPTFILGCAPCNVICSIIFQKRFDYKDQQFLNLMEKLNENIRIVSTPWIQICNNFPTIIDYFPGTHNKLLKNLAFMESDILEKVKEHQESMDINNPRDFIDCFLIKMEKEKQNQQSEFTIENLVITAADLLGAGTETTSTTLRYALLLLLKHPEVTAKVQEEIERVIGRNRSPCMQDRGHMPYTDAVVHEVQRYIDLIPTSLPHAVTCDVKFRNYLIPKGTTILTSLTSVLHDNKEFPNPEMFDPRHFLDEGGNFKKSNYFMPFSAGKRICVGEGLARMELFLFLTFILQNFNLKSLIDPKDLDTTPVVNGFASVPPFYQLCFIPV

Structure (SMILES): Cc1cc(NC(=O)c2cccc(S(=O)(=O)N[C@H]3CCOC3)c2)ccc1F
- concentration at 24 h [1]: 570 ng/g
- concentration at 24 h [2]: 167 ng/mL
- metabolised at 0.25 h, 1 µM [3]: 26%
- Cmax [4]: 1940 ng/mL
- Cmax [5]: 9440 ng/mL
- Tmax [6]: 0.5 h
- Tmax [7]: 1 h
- AUC(0-t) [8]: 16900 ng·h/mL
- bioavailability [9]: 66%
- inhibition [10]: 71%
- IC50 [11]: 4 to 5.6 µM
- IC50 [12]: > 10 µM
- IC50 [13]: > 10 µM
- IC50 [14]: > 10 µM
- fraction unbound [15]: 0.081
- concentration at 24 h [16]: 102 ng/mL
- Cmax [17]: 2190 ng/mL
- Tmax [18]: 0.8 h
- Tmax [19]: 0.8 h
- AUC(0-t) at 8 h [20]: 4750 ng·h/mL
- AUC at 24 h [21]: 86900 ng·h/mL
- AUC(0-inf) [22]: 4780 ng·h/mL
- AUC(0-inf) [23]: 20700 ng·h/mL
- half-life [24]: 1.1 h
- half-life [25]: 6.2 h
- half-life [26]: 12.1 h
- log(activity) [27]: 2.77
- Activity [28]: inactive
- Activity [29]: Active
- Activity [30]: inactive
- Drug metabolism [31]: Metabolite_Notdetected
